Measured values as given in ChEMBL document CHEMBL1122985, “Synthesis and evaluation of N,N'-bis(arylsulfonyl)hydrazines as antineoplastic agents” (1985).

How the values were obtained:
Type in all cases: functional
Mus musculus [1] = experiment: Percent change in the weight after administering a dose of 100 mg/kg to mice bearing L1210 leukemia
How it was run: (§1)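 L1210 ascites cells were propagated in CDF₁ mice and 0.1 mL of a suspension at 10⁶ cells/mL in isotonic saline was implanted ip. Compound was given ip once daily for 6 consecutive days starting 24 h after implantation, as a fine suspension in Tween 80/saline (0.5 mL). Groups of five were used, with vehicle controls. The read-out was average body-weight change from onset to end of therapy.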

Mus musculus [2] = experiment: Percent change in the weight after administering a dose of 150 mg/kg to mice bearing L1210 leukemia; how it was run: as §1
Mus musculus [3] = experiment: Percent change in the weight after administering a dose of 50 mg/kg to mice bearing L1210 leukemia; how it was run: as §1
Mus musculus [4] = experiment: Average survival time of control mice bearing L1210 leukemia at a dose 50 mg/kg
How it was run: (§2)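 L1210 ascites cells passaged in CDF1 mice, taken from 7-day donors, spun, diluted 10-fold in isotonic saline and set to 10^6 cells/mL by Coulter count; 0.1 mL given ip. Compound suspended in 2–3 drops 20% aqueous Tween 80 plus isotonic saline, 0.5 mL ip once daily for 6 days from 24 h after implant. Groups of five; vehicle-injected controls. %T/C = treated/control mean survival ×100.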

Mus musculus [5] = experiment: Average survival time of treated mice bearing the L1210 leukemia at a dose 100 mg/kg; how it was run: as §2
Mus musculus [6] = experiment: Average survival time of treated mice bearing the L1210 leukemia at a dose 150 mg/kg; how it was run: as §2
Mus musculus [7] = experiment: Average survival time of treated mice bearing the L1210 leukemia at a dose 50 mg/kg; how it was run: as §2
Mus musculus [8] = experiment: Percentage of average survival time of control/treated mice bearing the L1210 leukemia at a dose 100 mg/kg; how it was run: as §2
Mus musculus [9] = experiment: Percentage of average survival time of control/treated mice bearing the L1210 leukemia at a dose 150 mg/kg; how it was run: as §2
Mus musculus [10] = experiment: Percentage of average survival time of control/treated mice bearing the L1210 leukemia at a dose 50 mg/kg; how it was run: as §2
Mus musculus [11] = experiment: Percentage of average survival time of control/treated mice bearing P388 leukemia at a dose 150 mg/kg
Mus musculus [12] = experiment: Average survival time of mice bearing L1210 leukemia at a dose 50 mg/kg; how it was run: as §2
Mus musculus [13] = experiment: Percentage of average survival time of control/treated mice bearing sarcoma 180 at a dose 50 mg/kg
Mus musculus [14] = experiment: Percentage of average survival time of control/treated mice bearing sarcoma 180 at a dose 100 mg/kg

Compound | Average weight change (Mus musculus [1]) [%] | Average weight change (Mus musculus [2]) [%] | Average weight change (Mus musculus [3]) [%] | Survival time (Mus musculus [4]) [days] | Survival time (Mus musculus [5]) [days] | Survival time (Mus musculus [6]) [days] | Survival time (Mus musculus [7]) [days] | T/C (Mus musculus [8]) [%] | T/C (Mus musculus [9]) [%] | T/C (Mus musculus [10]) [%] | T/C (Mus musculus [11]) [%] | Survival time (Mus musculus [12]) [days] | T/C (Mus musculus [13]) [%] | T/C (Mus musculus [14]) [%]
CN(NC(=O)c1ccccc1)C(=O)c1ccccc1 | -2 | -2 | 2.5 | 9.5 | 9.2 | 9.2 | 9.2 | 97 | 97 | 97 |  |  |  | 
CN(NS(=O)(=O)c1ccc(Cl)cc1)S(=O)(=O)c1ccc(Cl)cc1 | 1.3 | 6.9 | 4 | 9.5 |  |  | 11.4 | 124 |  | 120 |  |  |  | 
O=S(=O)(NNS(=O)(=O)c1ccccc1)c1ccccc1 | 5.8 | 0.8 | -0.3 | 9.5 | 9.2 | 9.6 | 9.2 | 97 | 101 | 97 |  |  |  | 
COc1ccc(S(=O)(=O)NN(C)S(=O)(=O)c2ccc(OC)cc2)cc1 | -1.6 | 4.1 | 1.9 | 9 |  |  |  |  |  |  | 136 |  |  | 
CN(NS(=O)(=O)c1ccc2ccccc2c1)S(=O)(=O)c1ccc2ccccc2c1 | -3.3 | 4.1 | 3 | 9 |  | 9 |  |  |  |  |  |  |  | 
Cc1ccc(S(=O)(=O)NN(C)S(=O)(=O)c2ccc(C)cc2)cc1 | 0.8 |  | 3.7 | 9.5 |  |  |  |  |  |  |  | 14 | 197 | 
CN(NS(=O)(=O)c1ccccc1)S(=O)(=O)c1ccccc1 | -5.2 | -13.5 | -4.8 | 9 |  | 9.4 |  |  |  |  |  |  |  | 203
